The values below come from paper PMC11400628 (Protein Science : A Publication of the Protein Society, 2024).

In general, IC50 refers to the midpoint of a concentration-inhibition curve. High values mean weaker potency in that assay, low ones greater potency in that assay. As usually defined, the Kd is the constant that tells how readily two partners part at equilibrium. Usually Ki stands for a dissociation constant, usually derived from enzyme kinetics or from competition with a known ligand. Usually stoichiometry N stands for a count of units in the complex or per binding partner.

Data set [1] has as its target T1, CaMKIIα 6x hub (Homo sapiens, UniProt Q9UQM7, E355Q/F467M/I414M/I464H/T354N/T412N).
T1 sequence (Q9UQM7 345-475 T354N/E355Q/T412N/I414M/I464H/F467M): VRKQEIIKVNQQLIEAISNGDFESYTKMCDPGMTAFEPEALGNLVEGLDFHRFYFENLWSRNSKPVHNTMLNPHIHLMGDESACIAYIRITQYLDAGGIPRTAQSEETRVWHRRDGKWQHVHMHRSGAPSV
As to the kind of experiment: Intrinsic tryptophan fluorescence assay. To be noted: pIC50, quenching of intrinsic tryptophan fluorescence, purified CaMKIIα 6x hub. It counts as binding. Put shortly: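 Purified human CaMKIIα 6x hub (residues 345–475 with six stabilising mutations). Intrinsic Trp fluorescence was read at 25°C across a test compound series (e.g. 0.43–12.1 μM). Signals were background-corrected for compound in buffer, then normalised between hub alone and the high-concentration plateau. IC50 came from a variable-slope log(inhibitor)-response fit of pooled data, n = 3.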

Data set [2] concerns the target T2, CaMKIIα WT hub (Homo sapiens, UniProt Q9UQM7).
T2 sequence (Q9UQM7 345-475): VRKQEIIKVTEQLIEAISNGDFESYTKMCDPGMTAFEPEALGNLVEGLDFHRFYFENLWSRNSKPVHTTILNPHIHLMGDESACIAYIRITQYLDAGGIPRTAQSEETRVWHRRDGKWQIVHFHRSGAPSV
The experiment in a line: Thermal shift assay. The note with it: for maximum ∆Tm: DSF, mean ± SEM, n = 3. The data set is classed as binding.

In data set [3] the target is T3, CaMKIIα W403L hub (Homo sapiens, UniProt Q9UQM7, W403L).
T3 sequence (Q9UQM7 345-475 W403L): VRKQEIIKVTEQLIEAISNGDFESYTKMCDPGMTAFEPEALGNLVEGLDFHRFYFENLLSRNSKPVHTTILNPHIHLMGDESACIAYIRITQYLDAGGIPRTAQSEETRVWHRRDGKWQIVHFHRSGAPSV
As to the kind of experiment: Mass photometry, CaMKIIα W403L hub. The note with it: CaMKIIα W403L hub 100–500 nM, incubated with 200 μM PIPA. An outline of the steps: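 Mass photometry. The instrument was calibrated with apoferritin, BSA and […]. Purified W403L hub (1.5 mg/mL) was incubated 90 min with 200 μM test compound, then desalted into MES buffer (20 mM MES, 150 mM NaCl, 1 mM DTT, pH 6.0) plus compound. It was diluted to 500, 200 and 100 nM and recorded for 60 s, with a buffer blank before each run. Single-molecule mass histograms were built.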

Data set [4] has as its target T3, CaMKIIα W403L hub. The experiment in a line: Thermal shift assay. It counts as binding. The note with it: DSF, mean ± SEM, n = 3.
Data set [5] has as its target T3, CaMKIIα W403L hub. The experiment in a line: Surface plasmon resonance, immobilized CaMKIIα W403L hub. The data set is classed as binding. An outline of the steps:
(§1)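 SPR at 25°C. Purified hub (WT or W403L) was amine-coupled to the sensor in 20 mM NaAc, pH 5. Test compound was injected as twofold dilutions in MES running buffer (20 mM MES, 150 mM NaCl, 1 mM DTT, pH 6), with blank and reference-surface subtraction. Equilibrium responses versus concentration were fitted to a 1:1 Langmuir isotherm for KD. Independent experiments: WT n = 3, W403L n = 2.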

In data set [6] the target is T3, CaMKIIα W403L hub. As to the kind of experiment: Small-angle X-ray scattering, CaMKIIα W403L hub. To be noted: CaMKIIα W403L hub 6.8 mg/mL, PIPA 200 μM. An outline of the steps: (§2)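 SAXS. Purified hub constructs were buffer-exchanged by spin desalting into 20 mM MES, 150 mM NaCl, 1 mM DTT, pH 6.0, with or without 200 μM test compound, and measured as dilution series of 1–7 mg/mL protein at 20–22°C. Frames were radially averaged, buffer-subtracted and merged, scaled by concentration. Curves were fitted with dodecamer, tetradecamer, mixed or stacked-dodecamer models.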

Data set [7] addresses T1, CaMKIIα 6x hub. The experiment in a line: Small-angle X-ray scattering, CaMKIIα 6x hub. To be noted: CaMKIIα 6x hub 6.7 mg/mL, PIPA 200 μM. An outline of the steps:
as §2

Data set [8] has as its target T2, CaMKIIα WT hub. As to the kind of experiment: Surface plasmon resonance, immobilized CaMKIIα WT hub. The data set is classed as binding. An outline of the steps:
as §1
A general note: Surface plasmon resonance follows binding to a sensor surface in real time, without labels.

Data set [9] concerns the target T2, CaMKIIα WT hub. As to the kind of experiment: Mass photometry, CaMKIIα WT hub. The note with it: CaMKIIα WT hub 100–500 nM, incubated with 200 μM PIPA.
In data set [10] the target is T2, CaMKIIα WT hub. The experiment in a line: Small-angle X-ray scattering, CaMKIIα WT hub. The note with it: CaMKIIα WT hub 1.2–3.9 mg/mL; PIPA 200 μM, HOCPCA 1000 μM, 5-HDC 100 μM.
The target of another data set is CaMKIIα holoenzyme (Homo sapiens, UniProt Q9UQM7). The experiment in a line: ADP-Glo kinase assay, syntide-2 phosphorylation. The data set is classed as biochemical. To be noted: sub-maximal (30 nM) CaM; concentrations up to 5–10 mM.
A further data set has as its target GHB binding site. To be noted: low-affinity; ref Wellendorph et al., 2009; cited from earlier work.
Data set [11] deals with human CaMKIIα W403L hub domain (human) (UniProt Q9UQM7). As to the kind of experiment: mass photometry.
The data set “SAXS” concerns the molecule itself. The experiment in a line: SAXS.

Sequence of CaMKIIα holoenzyme (Q9UQM7 whole entry): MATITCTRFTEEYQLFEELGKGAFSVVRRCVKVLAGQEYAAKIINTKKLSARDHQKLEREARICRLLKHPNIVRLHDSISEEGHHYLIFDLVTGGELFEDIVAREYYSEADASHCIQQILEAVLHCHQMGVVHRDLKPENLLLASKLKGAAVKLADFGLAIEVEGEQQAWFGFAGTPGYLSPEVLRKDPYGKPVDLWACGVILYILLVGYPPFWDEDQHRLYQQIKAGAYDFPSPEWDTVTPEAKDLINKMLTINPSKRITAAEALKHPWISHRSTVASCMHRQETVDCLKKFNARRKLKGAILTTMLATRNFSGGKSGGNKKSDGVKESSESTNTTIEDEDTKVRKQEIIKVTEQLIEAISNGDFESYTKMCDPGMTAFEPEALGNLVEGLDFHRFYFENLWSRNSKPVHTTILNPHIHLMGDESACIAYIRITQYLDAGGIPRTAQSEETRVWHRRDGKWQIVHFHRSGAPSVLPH

Regarding `O=C(O)Cc1cn2nc(-c3ccc(Cl)cc3)ccc2n1` [PIPA, 2‐(6‐(4‐chlorophenyl)imidazo[1,2‐b]pyridazine‐2‐yl)acetic acid], the IC50 at CaMKIIα 6x hub [1] is 5010 nM. Also, the figures for the “maximum ∆Tm” value on CaMKIIα WT hub [2] and at CaMKIIα W403L hub [4] were 13.04 ± 0.09 °C and 24.5 ± 0.4 °C, respectively. Moreover, the “maximum ∆Tm less compared to 5-HDC” value at CaMKIIα WT hub [2] (difference PIPA vs 5-HDC) was 10.7 °C. Besides, at CaMKIIα W403L hub [3], the “change in MW (mass photometry)” value is “did not display any change in MW”. In addition, the Kd at CaMKIIα W403L hub [5] came out at 2800 ± 130 nM; at CaMKIIα WT hub [8] it was 2900 ± 600 nM. Moreover, the “self-association of hub (SAXS)” value on CaMKIIα W403L hub [6] and at CaMKIIα 6x hub [7] was “no self‐association was detected” in each case. The “molecular weight species (mass photometry)” value at CaMKIIα WT hub [9] is reported as “displayed a shoulder on the main peak around 220 kDa as well as a much larger species at 372 kDa”. The “self-association / oligomeric state of hub (SAXS)” value on CaMKIIα WT hub [10] is recorded as “induced self‐association”.

As to `O=C(O)C1=CC(O)CC1` (stereo not shown) [HOCPCA, 3‐hydroxycyclopent‐1‐enecarboxylic acid, reference compound], the “maximum ∆Tm” value was determined as 11.5 ± 0.6 °C on CaMKIIα WT hub [2] and 15.2 ± 1.0 °C at CaMKIIα W403L hub [4]. On CaMKIIα holoenzyme, the “effect on syntide-2 substrate phosphorylation” value is “neither of the compounds affected substrate phosphorylation”. The “self-association / oligomeric state of hub (SAXS)” value at CaMKIIα WT hub [10] is “not observed”.

As to `CC(=O)O` [acetate], the Ki on GHB binding site is over 100000 nM. Besides, on CaMKIIα holoenzyme, the “effect on syntide-2 substrate phosphorylation” value was “neither of the compounds affected substrate phosphorylation”.

For “human CaMKIIα W403L hub domain (from UniProt Q9UQM7 345-475) (domain or fragment)”, in data set [11], the stoichiometry N came out at 12.

B1: human CaMKIIα wild-type (WT) hub domain (domain or fragment, UniProt Q9UQM7 345-475, looked up)
chain: VRKQEIIKVTEQLIEAISNGDFESYTKMCDPGMTAFEPEALGNLVEGLDFHRFYFENLWSRNSKPVHTTILNPHIHLMGDESACIAYIRITQYLDAGGIPRTAQSEETRVWHRRDGKWQIVHFHRSGAPSV
Turning to B1, in the data set “SAXS”, the “stoichiometry N” value was found to be 12.
